In brackets after ≈: the same amount, converted by molar mass. Activity calls are given as the source filed them. The rule behind the calls is not given here.

Data set [1] addresses T1, Quinolone resistance protein NorA (Staphylococcus aureus) (UniProt P0A0J7).
T1 sequence (whole entry): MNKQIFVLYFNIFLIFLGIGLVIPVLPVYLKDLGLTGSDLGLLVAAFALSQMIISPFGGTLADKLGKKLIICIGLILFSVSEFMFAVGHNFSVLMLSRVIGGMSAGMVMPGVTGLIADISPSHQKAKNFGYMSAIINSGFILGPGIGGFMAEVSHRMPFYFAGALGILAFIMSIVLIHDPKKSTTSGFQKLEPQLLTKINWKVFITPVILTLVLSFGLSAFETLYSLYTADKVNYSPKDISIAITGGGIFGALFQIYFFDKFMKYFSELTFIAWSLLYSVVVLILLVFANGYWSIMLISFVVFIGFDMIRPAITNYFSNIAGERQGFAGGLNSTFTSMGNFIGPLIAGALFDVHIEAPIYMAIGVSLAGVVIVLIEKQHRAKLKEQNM
In words: Inhibition of NorA pump-mediated ethidium bromide efflux in Staphylococcus aureus K1199B at 50 uM by fluorimetric analysis. The method in brief: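 Loss of ethidium bromide from norA-overexpressing S. aureus SA-1199B measured fluorometrically with test agent at 50 µM. Run in duplicate; read-out is the mean total efflux over a 5 min time course.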

The nature of data set [2]: Lipophilicity, log P of the compound. As to conditions: octanol/water. The format is physicochemical.
In data set [3] the target is T1, Quinolone resistance protein NorA (Staphylococcus aureus). In words: Inhibition of NorA in Staphylococcus aureus ATCC 25923 assessed as fold reduction of ciprofloxacin MIC at 25 ug/mL by microdilution technique. The method in brief:
(§1)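 Ciprofloxacin MICs were measured in duplicate by broth microdilution following CLSI guidelines. They were determined alone and with scalar dilutions of freshly prepared test compound, which was added at the fixed concentration stated in the line. The result is the fold decrease in the ciprofloxacin MIC when compound is present.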

The target is the same in data set [4]. In words: Inhibition of NorA overexpressing Staphylococcus aureus K2378 assessed as fold reduction of ciprofloxacin MIC at 25 ug/mL by microdilution technique. The method in brief: as §1
(In general: Dilution methods test growth across graded concentrations, often in twofold steps.)

Data set [5] relates to Staphylococcus aureus. Put plainly: Antibacterial activity against wild type Staphylococcus aureus ATCC 25923 by microdilution technique. The format is functional. The method in brief:
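MICs determined in duplicate by broth microdilution following CLSI guidelines.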

Data set [6] relates to Staphylococcus aureus. In words: Antibacterial activity against Staphylococcus aureus K1199B at 50 uM by microdilution technique. The format is functional, organism-based.
The target in data set [7] is T1, Quinolone resistance protein NorA (Staphylococcus aureus). Put plainly: Inhibition of NorA overexpressing Staphylococcus aureus K2378 assessed as fold reduction of ciprofloxacin MIC at 6.25 ug/mL by microdilution technique. In outline: as §1
The target is the same in data set [8]. In words: Inhibition of NorA overexpressing Staphylococcus aureus K2378 assessed as fold reduction of ciprofloxacin MIC at 12.5 ug/mL by microdilution technique. In outline: as §1
Data set [9] shares this target. In words: Inhibition of NorA deficient Staphylococcus aureus K1902 assessed as fold reduction of ciprofloxacin MIC at 25 ug/mL by microdilution technique.
For data set [10] the target is unchanged. In words: Inhibition of NorA deficient Staphylococcus aureus K1902 assessed as fold reduction of ciprofloxacin MIC at 12.5 ug/mL by microdilution technique.
In data set [11] the test system is Staphylococcus aureus. In words: Antibacterial activity against norA deficient Staphylococcus aureus K2378 by microdilution technique.
The test system of data set [12] is Staphylococcus aureus. In words: microbe, parasite or virus in culture. As to conditions: ATCC 25923.
The subject of data set [13] is Staphylococcus aureus. Put plainly: Antibacterial activity against norA expressing Staphylococcus aureus K1902 by microdilution technique.

In general, inhibition refers to the drop in the measured response relative to a control, in per cent. The low end stands for little suppression, the high end for strong suppression. What is called logP is a log measure of how a compound divides between an organic and an aqueous phase. Read a high logP as a more lipophilic compound. In turn, `COc1ccccc1C1=Nc2ccccc2SC1` had an inhibition in [1] of 0%. This molecule also gave a logP in data set [2] of 2.9. The fold change (FC) in data set [3] is 4; in data set [4], 8. This molecule also displayed an MIC in the data set with Staphylococcus aureus [5] of 64 µg/mL (≈ 251 µM). In the data set with Staphylococcus aureus [6], the result was inactive.
In data set [1], `O=[N+]([O-])c1ccc(C2=Nc3ccccc3SC2)cc1` had an inhibition of 19.6%. Besides, the fold change (FC) in data set [3] and in [4] was 2 each time. Further, the MIC in the data set with Staphylococcus aureus [5] is > 128 µg/mL. Moreover, the result with Staphylococcus aureus [6] was inactive.
The molecule `CCCOc1ccc(C2=CSc3ccccc3N2C)cc1` registered an inhibition in [1] of 0%. Besides, in data set [4], the fold change (FC) is 4. For the same molecule, the MIC in the data set on Staphylococcus aureus [5] was > 512 µg/mL. Also, the result with Staphylococcus aureus [6] was inactive.
As for `COc1ccc(C2=Nc3ccccc3SC2)cc1`, the fold change (FC) is 2 in data set [7], 4 in [8], > 8 in [3] and 16 in data set [4]. The same molecule gave an inhibition in data set [1] of 19.5%. This molecule also yielded a logP in data set [2] of 3.1. In addition, the MIC with Staphylococcus aureus [5] is > 512 µg/mL. In addition, the result in the data set with Staphylococcus aureus [6] was inactive.
The molecule `CCCOc1ccc(C2=Nc3ccccc3SC2)cc1` yielded an inhibition in data set [1] of 84.7%. The same molecule returned a log partition coefficient (logP) in data set [2] of 4. Moreover, the fold change (FC) in data set [3] is > 8; in data set [4], 4. Moreover, the MIC against Staphylococcus aureus [5] is 128 µg/mL (≈ 452 µM). Besides, in the data set with Staphylococcus aureus [6], the outcome was inactive.
As to `CSc1ccc(C2CSc3ccccc3N2)cc1` (configuration not stated), the fold change (FC) was 8 in data set [7], 8 in data set [8], > 8 in data set [3] and 16 in data set [4]. In data set [1], the inhibition is 28.2%. The logP in data set [2] worked out at 4.5. The MIC in the data set with Staphylococcus aureus [5] is > 128 µg/mL. Besides, in the data set with Staphylococcus aureus [6], the outcome was inactive.
Turning to `Clc1ccc(C2=Nc3ccccc3SC2)cc1`, the fold change (FC) in [3], in data set [4] and in [9] was 4 throughout. Moreover, the MIC with Staphylococcus aureus [5] came to 64 µg/mL (≈ 246 µM).
`c1ccc(C2=Nc3ccccc3SC2)cc1` had an inhibition in data set [1] of 0%. The molecule also returned a logP in data set [2] of 3. The fold change (FC) in [3] was 8. Besides, in the data set with Staphylococcus aureus [5], the MIC was > 512 µg/mL. Moreover, the outcome in the data set with Staphylococcus aureus [6] was inactive.
With `Fc1ccc(C2=Nc3ccccc3SC2)cc1`, the fold change (FC) came to 2 in data set [7]; 2 in [8]; 4 in data set [3]; 16 in data set [4]; 2 in [9]. Further, in data set [1], the inhibition stood at 0%. Also, in data set [2], the logP stood at 3.2. Moreover, the MIC with Staphylococcus aureus [5] amounted to 64 µg/mL (≈ 263 µM). In the data set on Staphylococcus aureus [6], the outcome was inactive.
With `COc1ccc(C2=Nc3cc(C(F)(F)F)ccc3SC2)cc1`, the fold change (FC) in data set [3] was 2; in data set [4] it was 8. This molecule also came in with an MIC against Staphylococcus aureus [5] of 64 µg/mL (≈ 198 µM).
For `COc1cc(C2=Nc3ccccc3SC2)cc(OC)c1OC`, the fold change (FC) in [7] worked out at 2; in [8] it was 4; in data set [3], 4; in data set [4], 16. This molecule also displayed an inhibition in [1] of 23.6%. The MIC against Staphylococcus aureus [5] was 32 µg/mL (≈ 101 µM). Besides, the outcome in the data set on Staphylococcus aureus [6] was inactive.
As to `O=S1(=O)C=C(c2ccc(Cl)cc2)Nc2ccccc21`, the fold change (FC) in [3] amounted to 4; in data set [4] it was 2. Further, the MIC against Staphylococcus aureus [5] was determined as 128 µg/mL (≈ 439 µM).
With `FC(F)(F)c1ccc2c(c1)N=C(c1ccccc1)CS2`, the fold change (FC) in data set [7] stood at 4; in data set [8], 16; in data set [3] it was 2; in data set [4], 16. For the same molecule, the inhibition in [1] worked out at 8.4%. In the data set with Staphylococcus aureus [5], this molecule registered an MIC of 32 µg/mL (≈ 109 µM). Further, the result in the data set with Staphylococcus aureus [6] was inactive.
Take `Cc1ccc(C2=Nc3ccccc3SC2)cc1`: the fold change (FC) in data set [3] amounted to 4; in data set [9], 8. In the data set with Staphylococcus aureus [5], the MIC is 64 µg/mL (≈ 267 µM).
Regarding `O=S1(=O)C=C(c2ccccc2)Nc2ccccc21`, the fold change (FC) in data set [3] and in data set [4] was 2 each time. In the data set with Staphylococcus aureus [5], this molecule showed an MIC of 128 µg/mL (≈ 497 µM).
For the molecule `COc1cccc(C2=Nc3ccccc3SC2)c1`, the values for the fold change (FC) in data set [3] and in data set [4] were 4 and 8, respectively. The molecule also gave an MIC with Staphylococcus aureus [5] of 64 µg/mL (≈ 251 µM).
As for `CC(C)CCOc1ccc(C2=Nc3ccccc3SC2)cc1`, in data set [1], the inhibition was found to be 16.9%. The results for the fold change (FC) in data set [3] and in data set [4] were 4 and 2, respectively. In addition, the MIC against Staphylococcus aureus [5] was > 128 µg/mL. Also, the outcome with Staphylococcus aureus [6] was inactive.
`CN(C)CCCN1c2ccccc2Sc2ccc(Cl)cc21` [CHLORPROMAZINE] registered an inhibition in data set [1] of 81%. In data set [2], the logP worked out at 5.2. Also, the fold change (FC) is 8 in [4] and > 4 in data set [9]. Besides, the MIC in the data set on Staphylococcus aureus [5] was 128 µg/mL (≈ 401 µM).
Molecule `COC(=O)[C@H]1[C@H]2C[C@@H]3c4[nH]c5cc(OC)ccc5c4CCN3C[C@H]2C[C@@H](OC(=O)c2cc(OC)c(OC)c(OC)c2)[C@@H]1OC` [RESERPINE] returned a logP in [2] of 4. Further, the fold change (FC) in data set [3] turned out to be 2; in data set [4], 4; in data set [9] it was 2. The MIC in the data set with Staphylococcus aureus [5] is 128 µg/mL (≈ 210 µM).
For `O=[N+]([O-])c1ccc(C2=Nc3cc(C(F)(F)F)ccc3SC2)cc1`, the fold change (FC) was 8 in data set [7]; 16 in data set [8]; > 8 in [3]; > 32 in data set [4]; 2 in [10]; 2 in [9]. In data set [1], this molecule came in with an inhibition of 69.7%. Besides, the logP in data set [2] came out at 3.9. The same molecule had an MIC in the data set with Staphylococcus aureus [5] of 32 µg/mL (≈ 94.6 µM). Further, the result in the data set on Staphylococcus aureus [6] was inactive.
`COc1ccc(C2=Nc3ccccc3SC2)cc1OC`: the fold change (FC) in data set [7] worked out at 2; in data set [8], 4; in data set [3], 4; in data set [4] it was 16; in data set [9], 2. The same molecule showed an inhibition in data set [1] of 22.8%. The same molecule had an MIC in the data set on Staphylococcus aureus [5] of 128 µg/mL (≈ 449 µM). The outcome in the data set on Staphylococcus aureus [6] was inactive.
Turning to `O=C(O)c1cn(C2CC2)c2cc(N3CCNCC3)c(F)cc2c1=O` [CIPROFLOXACIN], the MIC is 2 µg/mL (≈ 6.04 µM) with Staphylococcus aureus [11], 0.5 µg/mL (≈ 1.51 µM) against Staphylococcus aureus [12] and 0.12 µg/mL (≈ 0.362 µM) against Staphylococcus aureus [13].
Turning to `COc1ccc(C2CSc3ccccc3N2)cc1` (configuration not stated), the fold change (FC) worked out at 4 in data set [7], 4 in data set [8], 2 in data set [3] and 8 in data set [4]. This molecule also registered an inhibition in data set [1] of 10.4%. Moreover, the MIC against Staphylococcus aureus [5] is > 128 µg/mL. In the data set with Staphylococcus aureus [6], the outcome was inactive.

Values taken from ChEMBL document CHEMBL1155078, “From phenothiazine to 3-phenyl-1,4-benzothiazine derivatives as inhibitors of the Staphylococcus aureus NorA multidrug efflux pump” (J Med Chem, 2008).
